A short description of data set [1]: Inhibition of FAP. Put shortly: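 Enzyme inhibition IC50 is reported as the mean of at least three experiments, with standard deviations of ±40%.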
The target in data set [2] is Dipeptidyl peptidase 2 (Homo sapiens, UniProt Q9UHL4). The data set can be described thus: Inhibition of DPP2.
The target in data set [3] is Dipeptidyl peptidase 4 (Homo sapiens, UniProt P27487).
Data set [4] addresses Dipeptidyl peptidase 8 (Homo sapiens, UniProt Q6V1X1). The data set can be described thus: Inhibition of DPP8.
The subject of data set [5] is Rattus norvegicus. The data set is described as follows: Inhibition of plasma DPP4 in Wistar rat at 3 mg/kg, po measured 30 mins to 4 hrs. To be noted: read-out: INH.
Data set [6] concerns Rattus norvegicus. The data set can be described thus: Inhibition of plasma DPP4 in Wistar rat at 3 mg/kg, po measured after 8 hrs. To be noted: read-out: INH.
Data set [7] has as its system Mus musculus. The data set is described as follows: Reduction in glucose excursion in C57BL/6 mouse at 3 mg/kg, po measured up to 120 mins by oral glucose tolerance test. Format: functional, organism-based. The arrangement: dose 3 mg/kg. Put shortly: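 C57BL/6j mice (n = 6) received the compound orally at 3 mpk, with water as the control, 30 min before a glucose load of 3 g/kg.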

Data set [8] in a line: Stability to the compound assessed as half life in phosphate buffer at pH 7.4. Format: physicochemical.

Consider 35 compounds from ChEMBL document CHEMBL1153357, “Rational design and synthesis of potent and long-lasting glutamic acid-based dipeptidyl peptidase IV inhibitors” (Bioorg Med Chem Lett, 2009).

Structures are written as SMILES. Activity calls are given as the source filed them. The calls are words filed in the database; no cut-off is given here.

Dipeptidyl peptidase 4, sequence (P27487 whole entry): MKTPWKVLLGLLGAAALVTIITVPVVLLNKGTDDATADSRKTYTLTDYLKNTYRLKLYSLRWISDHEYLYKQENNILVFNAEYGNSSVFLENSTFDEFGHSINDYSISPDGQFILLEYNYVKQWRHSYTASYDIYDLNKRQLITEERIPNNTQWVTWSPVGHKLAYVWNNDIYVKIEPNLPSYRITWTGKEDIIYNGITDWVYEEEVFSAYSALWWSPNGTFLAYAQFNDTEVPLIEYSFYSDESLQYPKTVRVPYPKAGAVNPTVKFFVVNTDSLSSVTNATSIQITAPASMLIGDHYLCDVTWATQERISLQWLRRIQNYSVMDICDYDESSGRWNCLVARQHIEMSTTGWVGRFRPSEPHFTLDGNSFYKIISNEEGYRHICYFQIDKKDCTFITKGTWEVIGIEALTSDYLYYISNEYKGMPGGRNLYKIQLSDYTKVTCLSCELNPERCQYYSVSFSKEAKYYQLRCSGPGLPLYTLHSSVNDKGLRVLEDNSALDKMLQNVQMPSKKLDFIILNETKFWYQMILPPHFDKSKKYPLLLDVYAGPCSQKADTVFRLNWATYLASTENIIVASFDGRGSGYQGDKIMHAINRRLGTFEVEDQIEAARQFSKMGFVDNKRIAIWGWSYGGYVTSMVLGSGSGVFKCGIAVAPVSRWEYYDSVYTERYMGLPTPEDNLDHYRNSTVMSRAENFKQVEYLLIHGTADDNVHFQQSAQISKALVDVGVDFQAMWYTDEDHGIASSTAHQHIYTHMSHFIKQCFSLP
Dipeptidyl peptidase 8, sequence (Q6V1X1 whole entry): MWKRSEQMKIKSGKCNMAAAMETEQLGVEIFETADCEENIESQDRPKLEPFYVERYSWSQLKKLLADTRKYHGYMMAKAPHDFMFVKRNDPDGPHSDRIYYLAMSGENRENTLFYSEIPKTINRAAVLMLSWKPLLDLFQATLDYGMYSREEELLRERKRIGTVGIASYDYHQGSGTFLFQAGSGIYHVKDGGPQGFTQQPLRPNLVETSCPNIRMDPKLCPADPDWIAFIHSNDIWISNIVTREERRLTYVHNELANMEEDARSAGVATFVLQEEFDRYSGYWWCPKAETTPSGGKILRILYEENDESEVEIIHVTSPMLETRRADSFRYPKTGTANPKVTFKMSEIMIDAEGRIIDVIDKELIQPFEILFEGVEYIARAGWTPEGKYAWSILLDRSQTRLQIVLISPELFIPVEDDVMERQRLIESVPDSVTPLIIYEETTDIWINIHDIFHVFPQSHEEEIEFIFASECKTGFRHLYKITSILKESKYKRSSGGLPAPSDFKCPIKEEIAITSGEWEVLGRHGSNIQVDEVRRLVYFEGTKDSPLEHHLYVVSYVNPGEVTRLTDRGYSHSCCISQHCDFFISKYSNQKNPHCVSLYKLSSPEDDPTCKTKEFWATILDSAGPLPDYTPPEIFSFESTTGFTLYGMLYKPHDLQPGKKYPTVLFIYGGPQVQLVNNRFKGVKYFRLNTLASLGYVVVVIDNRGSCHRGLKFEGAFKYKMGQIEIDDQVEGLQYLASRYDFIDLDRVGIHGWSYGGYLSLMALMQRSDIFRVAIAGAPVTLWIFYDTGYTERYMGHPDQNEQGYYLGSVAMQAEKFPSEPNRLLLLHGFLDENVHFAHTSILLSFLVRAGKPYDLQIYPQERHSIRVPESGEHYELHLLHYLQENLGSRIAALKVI

`COc1cc2c(cc1OC)C(C(C)C)N(C(=O)CC[C@H](N)C(=O)N1CCC[C@H]1C#N)CC2` (some centres undefined): it took 6.1 µM to reach half-maximal inhibition in data set [1] (IC50).
On to `N#C[C@@H]1CCCN1C(=O)[C@@H](N)CCC(=O)N1CCOCC1`, for which the IC50 in data set [2] was above 20 µM; in data set [1] it was above 20 µM; in data set [3], 0.017 µM.
Compound `N#C[C@@H]1CCCN1C(=O)[C@@H](N)CCC(=O)N1Cc2ccccc2C1` registered an IC50 in data set [1] of 1.2 µM.
Take `CC(C)(CC(=O)N1CCn2nc(C(F)(F)F)nc2C1)[C@H](N)C(=O)N1CCC[C@H]1C#N`: the concentration for half-maximal inhibition (IC50) was above 20 µM in data set [2], above 20 µM in data set [1] and 0.031 µM in data set [3].
In turn, `N#C[C@@H]1CCCN1C(=O)[C@@H](N)CCC(=O)N1CCN(c2ccncc2)CC1` yielded an IC50 in data set [1] of 0.47 µM.
On to `CCOC(=O)N1CCN(C(=O)CC[C@H](N)C(=O)N2CCC[C@H]2C#N)CC1`, for which the IC50 in data set [2] is above 20 µM; in data set [1], 3.1 µM; in data set [3] it was 0.031 µM.
Compound `N#C[C@@H]1CCCN1C(=O)[C@@H](N)CCC(=O)N1CCn2cc(C(F)(F)F)nc2C1` showed a 50% inhibitory concentration (IC50) in data set [1] of 14 µM.
With `N[C@@H](CCC(=O)N1Cc2ccccc2C1)C(=O)N1CCSC1`, the concentration for half-maximal inhibition (IC50) in data set [2] is above 20 µM; in data set [4], above 20 µM; in data set [1] it was 12 µM; in data set [3], 1.6 µM.
With `N#C[C@@H]1CCCN1C(=O)[C@@H](N)CCC(=O)N1CCn2cnnc2C1`, the values for the half-inhibitory concentration (IC50) in data set [2], in data set [1] and in data set [3] were above 20 µM, above 20 µM and 0.007 µM, respectively.
`N#C[C@@H]1CCCN1C(=O)[C@@H](N)CC(=O)N1Cc2ccccc2C1`: the IC50 in data set [2] and in data set [1] was above 20 µM in each case.
Turning to `CC(C)(CC(=O)N1CCc2ccccc2C1)[C@H](N)C(=O)N1CCC[C@H]1C#N`, the half-maximal inhibitory concentration (IC50) was above 20 µM in data set [2], above 20 µM in data set [1] and 0.016 µM in data set [3].
As to `C[C@H](CC(=O)N1CCn2c(nnc2C(F)(F)F)C1)[C@H](N)C(=O)N1CCC[C@H]1C#N`, the figures for the 50% inhibitory concentration (IC50) in data set [2] and in data set [1] were above 20 µM and 7.1 µM, respectively.
For `N#C[C@@H]1CCCN1C(=O)[C@@H](N)CCC(=O)N1CCn2c(nnc2C(F)(F)F)C1`, the IC50 in data set [1] is above 20 µM.
On the same count and under the same terms, next, `N#C[C@@H]1CCCN1C(=O)[C@@H](N)CCC(=O)N1CCc2ccccc2C1`: 8.8 µM.
For the compound `N#C[C@@H]1CCCN1C(=O)[C@@H](N)CCC(=O)NC1CCCC1`, the 50% inhibitory concentration (IC50) was above 20 µM in data set [2], above 20 µM in data set [1] and 0.011 µM in data set [3].
In data set [3], `N#C[C@@H]1CCCN1C(=O)[C@@H](N)CCC(=O)Nc1ccccc1` registered an IC50 of 0.037 µM.
Regarding `CC(C)(CC(=O)N1CCc2ccsc2C1)[C@H](N)C(=O)N1CCC[C@H]1C#N`, the IC50 was above 20 µM in data set [2], above 20 µM in data set [1] and 0.025 µM in data set [3].
In the case of `CC(C)(CC(=O)N1CCn2c(nnc2C(F)(F)F)C1)[C@H](N)C(=O)N1CCC[C@H]1C#N`, the half-maximal inhibitory concentration (IC50) was above 20 µM in data set [2], above 20 µM in data set [1] and 0.012 µM in data set [3].
In turn, `N[C@@H](CC(=O)N1CCn2c(nnc2C(F)(F)F)C1)Cc1cc(F)c(F)cc1F` [SITAGLIPTIN] displayed a 50% inhibitory concentration (IC50) in data set [1] above 20 µM.
Same read-out and setting: next, `N#CC1CCCN1C(=O)[C@@H](N)CCC(=O)N1Cc2ccccc2C1` (single isomer, unassigned): 1.2 µM.
Consider `N#C[C@@H]1CCCN1C(=O)CNC12CC3CC(CC(O)(C3)C1)C2` [VILDAGLIPTIN], for which the figures for the inhibition in vivo at 3 mg/kg in data set [5] and in data set [6] were above 80% and above 60%, respectively. In addition, in data set [7], the result was Active. In data set [1], this compound had an IC50 above 20 µM.
For `N#C[C@@H]1CCCN1C(=O)[C@@H](N)CCC(=O)N1CCSC1`, the values for the IC50 in data set [2], in data set [1] and in data set [3] were above 20 µM, 8.3 µM and 0.01 µM, respectively.
For the compound `C[C@@H]1CCCN1C(=O)CC(C)(C)[C@H](N)C(=O)N1CCC[C@H]1C#N`, the IC50 in data set [2] is above 20 µM; in data set [1], above 20 µM; in data set [3], 0.013 µM.
As for `N#C[C@@H]1CCCN1C(=O)[C@@H](N)CCC(=O)N1CCN(C(=O)C(F)(F)F)CC1`, the IC50 was above 20 µM in data set [2], 19 µM in data set [1] and 0.008 µM in data set [3].
The corresponding values for `COC[C@H]1CCCN1C(=O)CC[C@H](N)C(=O)N1CCC[C@H]1C#N` are above 20 µM, 21 µM and 0.022 µM.
In turn, `N#C[C@@H]1CCCN1C(=O)[C@@H](N)CCC(=O)N1CCc2nc(-c3ccc(F)cc3)sc2C1` returned a 50% inhibitory concentration (IC50) in data set [1] of 2.3 µM.
As for `CC[C@H](CC(=O)N1CCn2c(nnc2C(F)(F)F)C1)[C@H](N)C(=O)N1CCC[C@H]1C#N`, the figures for the IC50 in data set [2], in data set [1] and in data set [3] were above 20 µM, above 20 µM and 0.031 µM, respectively.
As to `N#C[C@@H]1CCCN1C(=O)[C@@H](N)CCCC(=O)N1Cc2ccccc2C1`, in data set [1], half-maximal inhibition (IC50) required 0.054 µM.
As to `COC[C@@H]1CCCN1C(=O)CC[C@H](N)C(=O)N1CCC[C@H]1C#N`, the figures for the IC50 in data set [2], in data set [1] and in data set [3] were above 20 µM, 20 µM and 0.007 µM, respectively.
As for `N#C[C@@H]1CCCN1C(=O)[C@@H](N)CCC(=O)N1CCn2nc(C(F)(F)F)nc2C1`, the 50% inhibitory concentration (IC50) in data set [2] was above 20 µM; in data set [1] it was above 20 µM; in data set [3] it was 0.009 µM.
In the case of `N#C[C@@H]1CCCN1C(=O)[C@@H](N)CCC(=O)N1CCCCC1`, the half-inhibitory concentration (IC50) in data set [2] is above 20 µM; in data set [1], above 20 µM; in data set [3], 0.015 µM.
`N#C[C@@H]1CCCN1C(=O)[C@@H](N)CCC(=O)N1CCc2ccsc2C1` returned a half-inhibitory concentration (IC50) in data set [1] of 7.5 µM.
For the compound `N#C[C@@H]1CCCN1C(=O)[C@@H](N)CCC(=O)N1CCCC1`, the concentration for half-maximal inhibition (IC50) in data set [2] is above 20 µM; in data set [1], 11 µM; in data set [3], 0.007 µM.
With `COC[C@@H]1CCCN1C(=O)CC(C)(C)[C@H](N)C(=O)N1CCC[C@H]1C#N.O=C(O)C(F)(F)F`, the inhibition in vivo at 3 mg/kg in data set [5] was above 80%; in data set [6] it was above 60%. In data set [7], the result was Active. The concentration for half-maximal inhibition (IC50) in data set [2] and in data set [1] was above 20 µM each time. Also, in data set [8], the half-life is above 168 h.
With `CC(C)(CC(=O)N1Cc2ccccc2C1)[C@H](N)C(=O)N1CCC[C@H]1C#N`, the IC50 is above 20 µM in data set [2], above 20 µM in data set [1] and 0.012 µM in data set [3].
